Compounds with a hit are over-represented: about 2.1% of the library has one in this group of screens.
PKA-R2B act = activators of human PKA-R2B complex; PKA-R2B holoenzyme dissociation, Cy5-IP20 fluorescence polarization; R2B truncated from residue 108, S112A mutant; 0% DMSO only, 100% 113 µM cGMP; P22694+P31323; actives 0.079% (n = 340,000); activation, % at 11.4 µM;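 active = activation above a cutoff set at the mean over all compounds plus 3 SD, cut at about 18% in these data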;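 note: higher means more holoenzyme dissociation and a rise in polarization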
Target sequence (P31323 whole entry, looked up, other chains not shown, the tested form may be a part): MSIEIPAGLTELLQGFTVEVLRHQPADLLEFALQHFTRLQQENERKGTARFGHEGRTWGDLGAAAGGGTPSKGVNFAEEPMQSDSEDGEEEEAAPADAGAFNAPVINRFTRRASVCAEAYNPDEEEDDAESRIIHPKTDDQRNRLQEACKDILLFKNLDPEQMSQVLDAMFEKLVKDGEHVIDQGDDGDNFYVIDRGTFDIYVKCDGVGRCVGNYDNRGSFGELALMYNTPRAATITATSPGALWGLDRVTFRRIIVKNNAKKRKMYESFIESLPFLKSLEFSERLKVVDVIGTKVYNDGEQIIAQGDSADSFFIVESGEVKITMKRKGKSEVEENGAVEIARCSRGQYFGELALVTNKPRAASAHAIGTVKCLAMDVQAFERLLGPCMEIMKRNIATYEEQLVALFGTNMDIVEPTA
MsrA inhibitor = inhibits bovine methionine sulfoxide reductase A | actives 0.75% (n = 360,000) | inhibition, % at 15.5 µM | purified bovine MsrA, absorbance read-out;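 note: 0% = vehicle wells with enzyme and 100% = reference inhibitor wells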
IMP-1 inh = inhibitors of Pseudomonas aeruginosa IMP-1 metallo-beta-lactamase. purified IMP-1, nitrocefin hydrolysis, epi-absorbance fluorescence. inhibition, % at 5.6 µM. actives 0.45% (n = 290,000). AID 1556;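 active = inhibition above the mean plus 3 SD of all compounds in the same screening run, cut at about 4.5% in these data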;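 note: 0% = IMP-1 with DMSO and 100% = DMSO wells lacking enzyme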
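system = purified recombinant IMP-1 beta-lactamase | amount = 0.2 nM IMP-1, as dispensed | medium = HEPES buffer pH 7.1 with ZnSO4 and Brij 35 | times = 25 °C, 15 min preincubation, 25 min reaction | detection = plate fluorescence quenching by hydrolysis product, ex 480/em 530 nm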
MsrA act = activators of bovine methionine sulfoxide reductase A; actives 0.3% (n = 360,000); purified bovine MsrA, absorbance read-out; activation, % at 10.6 µM; in the data active = activation above about 7.5%;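 note: 0% = vehicle and 100% = reference activator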
PKA-R1A activ = activators of PKA-R1A complex | PKA-R1A dissociation, Cy5-IP20 fluorescence polarization; scaled: DMSO 0%, 113 µM cGMP 100% | activation, % at 11.4 µM | actives 0.083% (n = 340,000) | AID 504707;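 active = percent activation above the mean of all tested compounds plus 3 SD, cut at about 19% in these data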;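 note: higher means more PKAc released from R1A so a rise in polarization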
VIM-2 inh = blocks Pseudomonas aeruginosa VIM-2 metallo-beta-lactamase. inhibition, % at 5.6 µM. purified VIM-2, nitrocefin hydrolysis, epi-absorbance fluorescence. actives 0.89% (n = 290,000);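 active = inhibition above the mean of all tested compounds plus 3 SD, cutoff set per screening run, cut at about 7.5% in these data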;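 note: red hydrolysis product quenches plate fluorescence so inhibitors raise well fluorescence; 0% = enzyme with DMSO and 100% = DMSO without enzyme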
MsrA inh confirm = confirmation of bovine MsrA inhibitors; inhibition, % at 15.5 µM; shares compounds with MsrA inhibitor; purified bovine MsrA, absorbance read-out; actives 41% (n = 2,300);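 note: coupled to thioredoxin reductase with NADPH and selenocystamine and DMSO as substrate; 0% = vehicle only and 100% = full effect of reference inhibitor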
The depositor's hits bear a star; . = no result given. Cut-off read from the data, not from the text of the source, unless noted: active = inhibition above about 4.5%; inactive = the rest.

SMILES	PKA-R2B act	MsrA inhibitor	IMP-1 inh	MsrA act	PKA-R1A activ	VIM-2 inh	MsrA inh confirm
O=C1NC(=Nc2ccc(O)cc2)S/C1=C/c1ccco1	0	4.7*	-2	-7	1	1	4.7*
O=c1oc2ccccc2cc1-c1ccc(O)cc1O	-12	1	-2	-3	-3	-5	.
COC(=O)c1cc(=O)nc(NN=C(C)C)s1	.	2	.	.	.	.	.
O=C(N/N=C/c1ccc(O)c([N+](=O)[O-])c1)c1ccncc1	-5	5.6*	-2	-5	-4	-2	4.9*
Oc1c(Cl)cc(CN2CCOCC2)c2cccnc12	-8	0	.	-1	0	.	.
CC(c1ccccc1)C1C(C#N)=C(N)SC(N)=C1C#N (stereo unspecified)	-5	0	1	-4	-6	-1	.
Cc1ccc(/C=N/Nc2ccc(Cl)nn2)cc1	-3	1	-2	2	-7	-2	.
CCCCc1c(Cc2ccccc2)ncn1CCc1ccccc1OC	.	-1	.	-8	.	.	.
N=C1/C(=C/c2cccn2-c2ccc([N+](=O)[O-])cc2)C(=O)N=C2SC=CN12	-8	0	-2	2	-5	-3	.
CN=Cc1nc(-c2ccccc2)oc1O	-11	9.9*	-2	-12	-14	-4	7.3*
CC(=NCc1cccnc1)C1=C(O)c2ccccc2C1=O	0	4.9*	-2	-4	-1	0	3
CCCc1nc(SCC(=O)O)c2sc(=S)n(-c3ccccc3)c2n1	-4	4.7*	-3	-1	-17	-3	4.8*
COc1ccc2cc3cc(C(=O)NCc4ccccn4)oc3nc2c1	0	8.0*	-1	-5	-8	-3	5.6*
O=C1C2CCc3ccccc3C2N1c1ccccc1 (stereo unspecified)	-1	0	.	-7	-5	.	.
CCc1cc2c(=O)c(-c3nc4ccccc4n3C)c(C)oc2c(CN(CC)CC)c1O	-5	5.3*	-4	-2	-2	0	4
CC(=O)Nc1ccc(/C=C/C(=O)c2ccc3c(c2)OCCO3)cc1	3	4	-2	-4	-2	1	.
C#C[C@]1(O)CC[C@H]2[C@@H]3CCC4=Cc5oncc5C[C@]4(C)[C@H]3CC[C@@]21C	-4	1	.	-6	-5	.	.
Nn1c(-c2ccco2)n[nH]c1=S	-13	0	-5	2	2	0	.
O=C(CSc1nc2ccccc2c(=O)n1CCCN1CCOCC1)Nc1ccccc1OC(F)F	-1	1	.	-2	-2	.	.
COc1ccc(/C=N/Nc2cc(=O)n(C)c(=O)n2C)cc1OC	6	4.7*	-4	-8	-13	2	4.7*
CC1(C)CC(NCc2ccccc2)=CC(=S)N1	.	.	.	1	.	.	.
Nc1ccc(-c2nc3ccc(N)cc3s2)cc1	2	5.6*	0	-7	9	3	7.5*
COc1cc(/C=N/Nc2nc(N3CCCC3)nc(N3CCCC3)n2)ccc1O	-8	5.2*	-2	-13	0	-4	2
CCN(CC)c1ccc(NC(=O)c2ccccc2F)cc1	1	0	-2	-4	-3	-2	.
COc1ccc(/C(O)=C2/C(=O)C(=O)N(CCCN3CCOCC3)C2c2ccc(Cl)cc2)cc1 (stereo unspecified)	1	6.8*	.	-3	5	.	2
SMILES	PKA-R2B act	MsrA inhibitor	IMP-1 inh	MsrA act	PKA-R1A activ	VIM-2 inh	MsrA inh confirm
CC1c2cc3c(cc2CCN1C(=O)c1cccc(Cl)c1)OCCCO3 (stereo unspecified)	-9	1	0	-1	-8	-1	.
O=C(N/N=C/c1ccc(-c2ccc(S(=O)(=O)Nc3ncccn3)cc2)o1)c1cc2ccccc2cc1O	-8	4	-3	-4	0	-3	.
C=CCN1[C@@H](C)[C@H](c2ccccc2)Oc2cccc(NCC(C)C)c2S1(=O)=O	.	0	.	.	.	.	.
CCN(CC)c1ccc(/C=N/Nc2nn[nH]n2)cc1	4	6.4*	-5	-10	-7	-4	4
C[C@H](CO)N1C[C@H](C)[C@H](CN(C)C(=O)CCC(F)(F)F)OCc2cnnn2CCCC1=O	-1	1	.	-7	-9	.	.
O=C(c1noc2c1CSc1ccccc1-2)N1CCN(c2ccc(Cl)cc2)CC1	-13	2	0	1	-1	0	.
CC/C(=C/c1sc2ccc(C)cc2[n+]1CCCS(=O)(=O)[O-])SC	.	4.8*	-2	.	.	-5	3
Cc1cc(C)n2nc(CNS(=O)(=O)c3ccc(C(C)(C)C)cc3)nc2n1	.	0	.	-2	.	.	.
Cc1c(NC(=O)c2cccc(NC(=O)Cc3ccccc3Cl)c2)c(=O)n(-c2ccccc2)n1C	2	0	.	-3	6	.	.
COc1ccc(C(CNC(=O)C2CC(=O)N(Cc3ccccc3)C2)N2CCOCC2)cc1 (stereo unspecified)	10	2	.	-12	3	.	.
COc1ccc(-c2[nH][nH]c(=O)c2NC(=O)c2ccccc2Br)cc1	.	0	.	-5	.	.	.
O=[N+]([O-])c1ccc(N/N=C2\CC3CC=CC23)c([N+](=O)[O-])c1 (stereo unspecified)	-8	5.6*	-6	-8	-12	0	4
O=C(C1=C(c2ccccc2)C(=O)c2ccccc2C1=O)c1ccccc1	-8	72*	-1	-1	11	-2	59*
O=C(OCc1ccccc1)N1CCC2CC1c1cc(Cl)ccc12 (stereo unspecified)	0	-1	.	-1	4	.	.
CC(=O)N(C)c1ccc(N=Nc2c(C)[nH]n(C(N)=S)c2=O)cc1	-3	4	-2	-5	-5	5	.
CCN(CC(=O)NCc1ccc(Cl)cc1)C(=O)COc1ccc(C)cc1C	-2	0	-4	-1	1	1	.
CCCc1c(C)nn(C(=O)/C(C#N)=N/Nc2ccccc2[N+](=O)[O-])c1C	7	10*	-3	-10	2	0	6.9*
O=C(O)c1cc(C2CC2)nn1-c1ccccc1	-6	-1	1	0	3	-5	.
COc1ccc2nc(NC(=O)c3ccco3)sc2c1	-3	4.7*	-3	-2	-6	-4	3
CCOC(=O)c1sc(NC(=O)C(CC)Sc2nnc3c4ccccc4n(C(C)C)c3n2)nc1C (stereo unspecified)	-18	0	-6	3	1	-5	.
O=C(NCCCn1ccnc1)c1ccc(-c2cccc(Cl)c2Cl)o1	-8	0	.	-1	-4	.	.
Nc1cc2sc(-c3ccc(C(=O)O)cc3)nc2cc1Cl	6	5.5*	-1	-3	5	2	4
